We go through 23 molecules from ChEMBL document CHEMBL1833919, “Does the combination of optimal substitutions at the C²-, N⁵- and N⁸-positions of the pyrazolo-triazolo-pyrimidine scaffold guarantee selective modulation of the human A₃ adenosine receptors?” (Bioorg Med Chem, 2011).

pKi: −log10 of the molar value.

The target of test [1] is T1, Adenosine receptor A2b (Homo sapiens, UniProt P29275).
T1 sequence (P29275 whole entry): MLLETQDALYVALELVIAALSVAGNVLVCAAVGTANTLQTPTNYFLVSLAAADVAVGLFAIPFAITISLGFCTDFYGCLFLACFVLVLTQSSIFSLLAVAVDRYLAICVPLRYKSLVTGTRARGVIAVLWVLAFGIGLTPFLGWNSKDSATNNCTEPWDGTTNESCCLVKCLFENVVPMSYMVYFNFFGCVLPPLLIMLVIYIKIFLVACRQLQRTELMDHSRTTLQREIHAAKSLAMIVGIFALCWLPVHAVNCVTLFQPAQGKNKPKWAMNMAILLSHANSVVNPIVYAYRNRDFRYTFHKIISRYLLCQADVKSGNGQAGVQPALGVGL
The experiment in a line: Antagonist activity human recombinant adenosine 2B receptor expressed in CHO cells assessed as inhibition of NECA-stimulated adenylyl cyclase activity. It is filed as functional, cell-based. The procedure, abridged: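 Membranes from hA2B-expressing CHO cells, single 54,000g 30-min spin, resuspended in 50 mM Tris/HCl pH 7.4 and used at once. Incubated 20 min with about 150,000 cpm [α-32P]ATP, no EGTA or NaCl. IC50 from concentration-dependent inhibition of NECA-stimulated adenylyl cyclase, converted to Ki; n = 3-6, geometric means with 95% confidence limits.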

Test [2] has as its target Adenosine receptor A2a (Homo sapiens, UniProt P29274). The experiment in a line: Displacement of [3H]NECA from human recombinant adenosine 2A receptor expressed in CHO cells after 3 hrs. The format is cell-based. The essentials:
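Membranes at 50 μg protein, incubated 3 h at 25 °C in 50 mM Tris/HCl, 10 mM MgCl2, pH 7.4 with 30 nM [3H]NECA and varied test concentrations. 100 μM R-PIA defined nonspecific binding. Bound ligand separated on glass-fiber filters and counted. Ki by Cheng-Prusoff; n = 3-6, geometric means, 95% CI.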
In general terms: Displacement assays read how much labelled ligand stays bound in the presence of the test substance.

The species named for test [3] is Homo sapiens. As to the kind of experiment: Selectivity ratio of Ki for human recombinant adenosine 2a receptor to Ki for human recombinant adenosine A3 receptor.
Test [4] deals with T2, Adenosine receptor A1 (Homo sapiens, UniProt P30542).
T2 sequence (P30542 whole entry): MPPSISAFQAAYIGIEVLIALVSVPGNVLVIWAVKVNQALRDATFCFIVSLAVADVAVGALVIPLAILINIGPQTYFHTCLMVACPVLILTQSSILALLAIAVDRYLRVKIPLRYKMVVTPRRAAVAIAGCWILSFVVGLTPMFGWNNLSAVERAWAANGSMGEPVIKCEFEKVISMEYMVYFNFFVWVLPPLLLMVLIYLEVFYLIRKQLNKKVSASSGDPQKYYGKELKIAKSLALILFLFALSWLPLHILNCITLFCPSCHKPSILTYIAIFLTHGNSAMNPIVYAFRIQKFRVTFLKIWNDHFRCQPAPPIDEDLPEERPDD
The experiment in a line: Displacement of [3H]CCPA from human recombinant adenosine A1 receptor expressed in CHO cells after 3 hrs. It is filed as cell-based. The procedure, abridged:
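CHO membranes (two-step spin, stored -80 °C), 20 μg protein, incubated 3 h at 25 °C in 200 μL 50 mM Tris/HCl pH 7.4 with 1 nM [3H]CCPA, 0.2 U/mL adenosine deaminase and a range of test concentrations. Nonspecific binding with 1 mM theophylline. Filtration and scintillation counting. Ki by Cheng-Prusoff; n = 3-6, geometric means, 95% CI.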

Test [5] concerns the target T3, Adenosine receptor A3 (Homo sapiens, UniProt P0DMS8).
T3 sequence (P0DMS8 whole entry): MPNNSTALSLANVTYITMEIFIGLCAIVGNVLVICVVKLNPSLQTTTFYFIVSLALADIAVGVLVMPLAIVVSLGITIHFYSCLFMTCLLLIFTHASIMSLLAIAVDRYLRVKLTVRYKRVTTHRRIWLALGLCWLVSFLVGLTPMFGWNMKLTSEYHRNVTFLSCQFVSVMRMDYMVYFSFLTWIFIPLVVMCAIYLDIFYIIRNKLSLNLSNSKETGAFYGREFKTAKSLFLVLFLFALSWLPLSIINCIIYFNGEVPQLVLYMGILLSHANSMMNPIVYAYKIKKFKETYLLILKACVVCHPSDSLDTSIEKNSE
The experiment in a line: Displacement of [3H]NECA from human recombinant adenosine A3 receptor expressed in CHO cells after 3 hrs. The format is cell-based. The essentials:
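20 μg membrane protein in 50 mM Tris/HCl, 1 mM EDTA, 10 mM MgCl2, pH 8.25 with 10 nM [3H]NECA and test compound over a concentration range, 3 h at 25 °C. Nonspecific binding with 100 μM R-PIA. Filtration, then counting. Ki via Cheng-Prusoff; n = 3-6, geometric means with 95% CI.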

The target in test [6] is Adenosine receptors; A1 & A3 (Homo sapiens) (UniProt P30542+P0DMS8). The experiment in a line: Selectivity ratio of Ki for human recombinant adenosine A1 receptor to Ki for human recombinant adenosine A3 receptor.

Sequence of Adenosine receptor A2a (P29274 whole entry): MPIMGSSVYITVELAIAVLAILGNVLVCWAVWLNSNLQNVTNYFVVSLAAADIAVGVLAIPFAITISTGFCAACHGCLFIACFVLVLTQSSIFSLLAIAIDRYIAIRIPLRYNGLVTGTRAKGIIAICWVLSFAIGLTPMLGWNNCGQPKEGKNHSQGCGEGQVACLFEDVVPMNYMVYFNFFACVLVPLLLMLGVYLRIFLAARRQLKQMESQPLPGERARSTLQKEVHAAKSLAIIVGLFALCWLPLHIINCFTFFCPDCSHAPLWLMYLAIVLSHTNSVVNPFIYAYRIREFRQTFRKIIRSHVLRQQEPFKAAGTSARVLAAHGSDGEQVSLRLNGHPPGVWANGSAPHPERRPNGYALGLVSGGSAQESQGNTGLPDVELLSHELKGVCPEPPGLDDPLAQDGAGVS

On to `Cn1cc2c(nc(NC(=O)Nc3ccc(F)cc3)n3nc(-c4ccc(C(F)(F)F)cc4)nc23)n1`, for which the pKi was below 5.00 in test [1], below 4.52 in test [2], 5.35 in test [4] and 8.72 in test [5]. Further, the Ratio Ki in test [3] was above 15700; in test [6], 2310.

`Cn1cc2c(nc(N)n3nc(-c4ccc(C(F)(F)F)cc4)nc23)n1`: the pKi was below 5.00 in test [1], 5.16 in test [2], below 4.00 in test [4] and 6.52 in test [5]. Besides, the Ratio Ki in test [3] is 22.8; in test [6], above 329.

Regarding `O=C(Cc1ccccc1)Nc1nc2nn(CCc3ccccc3)cc2c2nc(-c3ccc(F)cc3)nn12`, the pKi is below 4.52 in test [1], 6.24 in test [2], 6.63 in test [4] and 8.48 in test [5]. Further, the Ratio Ki was found to be 171 in test [3] and 69.5 in test [6].

In the case of `O=C(Nc1nc2nn(CCc3ccccc3)cc2c2nc(-c3ccc(F)cc3)nn12)c1ccccc1`, the pKi in test [1] is below 4.52; in test [2], 5.39; in test [4] it was 6.40; in test [5], 7.77. The Ratio Ki amounted to 236 in test [3] and 23.1 in test [6].

For `Cn1cc2c(nc(N)n3nc(-c4ccc(-c5ccccc5)cc4)nc23)n1`, the pKi was below 5.00 in test [1], below 4.52 in test [2], below 4.00 in test [4] and 6.83 in test [5]. The Ratio Ki is above 204 in test [3] and above 680 in test [6].

Turning to `Cn1cc2c(nc(NC(=O)Nc3ccccc3)n3nc(-c4ccc(Cl)cc4)nc23)n1`, the pKi in test [1] was below 5.00; in test [2] it was 6.01; in test [4] it was 5.26; in test [5], 8.77. Moreover, the Ratio Ki in test [3] is 577; in test [6], 3250.

Turning to `Cn1cc2c(nc(NC(=O)Nc3ccccc3)n3nc(-c4ccc(-c5ccccc5)cc4)nc23)n1`, the pKi in test [1] is below 5.00; in test [2] it was below 4.52; in test [4] it was below 4.52; in test [5] it was 8.23. The Ratio Ki in test [3] and in test [6] was above 5090 in each case.

For the molecule `Cn1cc2c(nc(NC(=O)Nc3ccccc3)n3nc(-c4ccco4)nc23)n1`, the values for the Ratio Ki in test [3] and in test [6] were 2380 and 3710, respectively.

With `Cn1cc2c(nc(NC(=O)Nc3ccc(F)cc3)n3nc(-c4ccc(-c5ccccc5)cc4)nc23)n1`, the pKi is below 5.00 in test [1], below 4.00 in test [2], below 4.00 in test [4] and 8.39 in test [5]. Further, the Ratio Ki in test [3] and in test [6] was above 24600 each time.

With `O=C(Cc1ccccc1)Nc1nc2nn(CCc3ccccc3)cc2c2nc(-c3ccccc3)nn12`, the pKi in test [1] is below 4.52; in test [2], 6.21; in test [4], 6.72; in test [5], 8.52. In addition, the Ratio Ki stood at 203 in test [3] and 63.6 in test [6].

For the molecule `Cn1cc2c(nc(NC(=O)Nc3ccccc3)n3nc(-c4ccc(C(F)(F)F)cc4)nc23)n1`, the pKi is below 5.00 in test [1], 4.44 in test [2], 4.89 in test [4] and 8.46 in test [5]. For the same molecule, the Ratio Ki was 10500 in test [3] and 3750 in test [6].

For the molecule `O=C(Cc1ccccc1)Nc1nc2nn(CCc3ccccc3)cc2c2nc(-c3ccc(Br)cc3)nn12`, the pKi in test [1], in test [2], in test [4] and in test [5] was below 5.00 throughout.

As to `COc1ccc(NC(=O)Nc2nc3nn(C)cc3c3nc(-c4ccc(C(F)(F)F)cc4)nn23)cc1`, the pKi is below 5.00 in test [1], below 4.00 in test [2], below 4.00 in test [4] and 8.63 in test [5]. Besides, the Ratio Ki in test [3] and in test [6] was above 42400 in each case.

`O=C(Cc1ccccc1)Nc1nc2nn(CCc3ccccc3)cc2c2nc(-c3ccco3)nn12`: the Ratio Ki in test [3] worked out at 1.33; in test [6], 2.67. For the same molecule, the pKi in test [5] was 7.35.

Take `COc1ccc(NC(=O)Nc2nc3nn(C)cc3c3nc(-c4ccc(Cl)cc4)nn23)cc1`: the pKi in test [1] is below 5.00; in test [2] it was 5.84; in test [4], 5.19; in test [5] it was 8.88. Further, the results for the Ratio Ki in test [3] and in test [6] were 1100 and 4880, respectively.

On to `O=C(Cc1ccccc1)Nc1nc2nn(CCc3ccccc3)cc2c2nc(-c3ccc(Cl)cc3)nn12`, for which the pKi in test [1] is below 4.52; in test [2], 5.51; in test [4], 6.03. Also, the Ratio Ki turned out to be 364 in test [3] and 110 in test [6].

Regarding `COc1ccc(NC(=O)Nc2nc3nn(C)cc3c3nc(-c4ccc(-c5ccccc5)cc4)nn23)cc1`, the pKi in test [1] is below 5.00; in test [2] it was below 4.00; in test [4], below 4.00; in test [5], 8.68. For the same molecule, the Ratio Ki in test [3] and in test [6] was above 47600 in each case.

Turning to `Cn1cc2c(nc(NC(=O)Nc3ccc(F)cc3)n3nc(-c4ccc(Cl)cc4)nc23)n1`, the pKi in test [1] was below 5.00; in test [2] it was 5.97; in test [4] it was below 4.52; in test [5], 8.28. In addition, the results for the Ratio Ki in test [3] and in test [6] were 200 and above 5660, respectively.

Turning to `Cn1cc2c(nc(NC(=O)Nc3ccccc3)n3nc(-c4ccc(Br)cc4)nc23)n1`, the pKi in test [1] is below 5.00; in test [2], 5.63; in test [4] it was below 5.00; in test [5], 8.60. Besides, the values for the Ratio Ki in test [3] and in test [6] were 944 and above 4000, respectively.

In the case of `COc1ccc(-c2nc3c4cn(CCc5ccccc5)nc4nc(NC(=O)c4ccccc4)n3n2)cc1`, the pKi in test [1] is below 5.00; in test [2], 4.60; in test [4], 6.08; in test [5], 7.54. For the same molecule, the Ratio Ki in test [3] amounted to 872; in test [6], 28.8.

`Cn1cc2c(nc(NC(=O)Nc3ccc(F)cc3)n3nc(-c4ccc(Br)cc4)nc23)n1`: the pKi in test [1] is below 5.00; in test [2], 5.23; in test [4], below 4.52; in test [5] it was 8.76. In addition, the Ratio Ki in test [3] was 3450; in test [6], above 17400.

On to `O=C(Nc1nc2nn(CCc3ccccc3)cc2c2nc(-c3ccc(Cl)cc3)nn12)c1ccccc1`, for which the pKi in test [1] is below 4.52; in test [2] it was 4.71; in test [4] it was 6.66; in test [5] it was 7.94. In addition, the Ratio Ki in test [3] worked out at 1700; in test [6], 19.4.

In the case of `COc1ccc(NC(=O)Nc2nc3nn(C)cc3c3nc(-c4ccc(Br)cc4)nn23)cc1`, the pKi in test [1] is below 5.00; in test [2] it was 5.08; in test [4] it was below 5.00; in test [5], 8.71. For the same molecule, the figures for the Ratio Ki in test [3] and in test [6] were 4310 and above 5130, respectively.

A word on the pKi: it is the negative decadic logarithm of the Ki, by convention in mol/L.
